Assay results collected from several papers.
Protocols differ between the studies behind these lines. In brackets after ≈: the same amount, converted by molar mass.

| SMILES | organism | assay | system | setting | quantity | result |
| --- | --- | --- | --- | --- | --- | --- |
| Fc1ccc(-c2nc3ccccc3[nH]2)cc1 | Enterococcus faecalis | microbial growth, broth dilution | ATCC29212 |  | MIC | 256 µg/mL |
| COc1cccc(-n2cc(CN3CCN(C(=O)c4c(C)nc5ccc(Cl)cn45)CC3)nn2)c1 | Leishmania major | parasite growth, resazurin |  | 72 h, promastigote | IC50 | 112 µM |
| O=C1NN=C(N=Cc2ccc(O)cc2O)C1=NNn1c(-c2ccccc2)nc2ccccc2c1=O | Aspergillus fumigatus | microbial growth, broth dilution |  |  | MIC | 53.5 µM |
| c1ccc2c(-c3nc4ccccc4[nH]3)c3ccccc3cc2c1 | Enterococcus faecalis | microbial growth, broth dilution | ATCC29212 |  | MIC | 64 µg/mL |
| Cc1nc2ccc(Cl)cn2c1C(=O)N1CCN(Cc2cn(-c3ccccc3)nn2)CC1 | Leishmania major | parasite growth, resazurin |  | 72 h, promastigote | IC50 | 192 µM |
| C[C@@H]1[C@H](O)[C@@H](C)/C=C/C=C/C=C/C=C/C=C/C=C/C=C/[C@H](O[C@@H]2O[C@H](C)[C@@H](O)[C@H](N)[C@@H]2O)C[C@@H]2O[C@](O)(C[C@@H](O)C[C@@H](O)[C@H](O)CC[C@@H](O)C[C@@H](O)CC(=O)O[C@H]1C)C[C@H](O)[C@H]2C(=O)O | Aspergillus fumigatus | microbial killing | ATCC204305 |  | MFC | 2.57 µM (≈ 2.37 µg/mL) |
| C[C@@H]1[C@H](O)[C@@H](C)/C=C/C=C/C=C/C=C/C=C/C=C/C=C/[C@H](O[C@@H]2O[C@H](C)[C@@H](O)[C@H](N)[C@@H]2O)C[C@@H]2O[C@](O)(C[C@@H](O)C[C@@H](O)[C@H](O)CC[C@@H](O)C[C@@H](O)CC(=O)O[C@H]1C)C[C@H](O)[C@H]2C(=O)O | Aspergillus fumigatus | microbial growth, resazurin | ATCC204305 |  | IC50 | 1.18 µg/mL |
| Cc1ccc2nc(-c3ccc(N(C)C)cc3)[nH]c2c1 | Enterococcus faecalis | microbial growth, broth dilution | ATCC29212 |  | MIC | 64 µg/mL |
| N=C(NCCCCCCNC(=N)NC(=N)Nc1ccc(Cl)cc1)NC(=N)Nc1ccc(Cl)cc1 | Acanthamoeba griffini | parasite growth, resazurin |  | 96 h | IC50 | 7.38 µM |
| Oc1ccc(Br)cc1-c1nc2ccccc2[nH]1 | Enterococcus faecalis | microbial growth, broth dilution | ATCC29212 |  | MIC | 128 µg/mL |
| Cc1nc2ccc(Cl)cn2c1C(=O)N1CCN(Cc2cn(-c3ccccc3Cl)nn2)CC1 | Leishmania major | parasite growth, resazurin |  | 72 h, promastigote | IC50 | 91.5 µM |
| O=C(O)c1cn(C2CC2)c2cc(N3CCNCC3)c(F)cc2c1=O | Enterococcus faecalis | microbial growth, broth dilution | ATCC29212 |  | MIC | 8 µg/mL |
| CC1=NN(CNc2ccccc2[N+](=O)[O-])C(=O)C1=NNn1c(-c2ccccc2)nc2ccccc2c1=O | Aspergillus fumigatus | microbial growth, broth dilution |  |  | MIC | 50.4 µM |
| CC1(C)OB(CC2c3ccccc3C(=O)N2C2CCCCC2)OC1(C)C (centres unmarked) | Leishmania major | parasite growth |  | intracellular, amastigote | IC50 | 13.2 µM |
| Cc1ccn2c(C(=O)N3CCN(Cc4cn(-c5ccccc5)nn4)CC3)c(C)nc2c1 | Leishmania major | parasite growth, resazurin |  | 72 h, promastigote | IC50 | 246 µM |
| CN(C)N1C(=O)c2ccccc2C1CB1OC(C)(C)C(C)(C)O1 (centres unmarked) | Leishmania major | parasite growth |  | promastigote | IC50 | 238 µM |
| CCCCCCCCCc1cn(CCN2CCN(C(=O)c3c(C)nc4cc(C)ccn34)CC2)nn1 | Leishmania major | parasite growth, resazurin |  | 72 h, promastigote | IC50 | 38.5 µM |
| C[C@@H](c1ncncc1F)[C@](O)(Cn1cncn1)c1ccc(F)cc1F | Acanthamoeba griffini | parasite growth, resazurin |  | 7 days | IC50 | 37.6 µM |
| Cc1ccc2nc(-c3ccc([N+](=O)[O-])cc3)n(Cc3ccccc3Cl)c2c1 | Enterococcus faecalis | microbial growth, broth dilution | ATCC29212 |  | MIC | 64 µg/mL |
| CCc1ccc(-n2cc(CN3CCN(C(=O)c4c(C)nc5cc(C)ccn45)CC3)nn2)cc1 | Leishmania major | parasite growth, resazurin |  | 72 h, promastigote | IC50 | 74.6 µM |
